Legend:
Type in all cases: functional
Staphylococcus aureus [1] = assay: Antibacterial activity against Staphylococcus aureus after 12 hrs relative to vancomycin
How it was run: (§1)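 Paper disk diffusion: 0.1 mg sample loaded per disk, incubated on bouillon culture medium at 37 °C. Inhibition zone diameter measured after 12 h. Activity expressed relative to a vancomycin standard disk (0.1 mg).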

Bacillus subtilis [2] = assay: Antibacterial activity against Bacillus subtilis after 12 hrs relative to vancomycin; how it was run: as §1
Staphylococcus aureus [3] = assay: Antibacterial activity against Staphylococcus aureus after 12 hrs
How it was run: (§2)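 Paper disk diffusion: 0.1 mg sample loaded per disk, incubated in bouillon culture medium at 37 °C for 12 h, then inhibition zone diameter measured. Activity expressed relative to vancomycin standard (0.1 mg per disk).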

Bacillus subtilis [4] = assay: Antibacterial activity against Bacillus subtilis after 12 hrs; how it was run: as §2

| SMILES | Activity (Staphylococcus aureus [1]) | Activity (Bacillus subtilis [2]) | inhibition zone (IZ) (Staphylococcus aureus [3]) [mm] | inhibition zone (IZ) (Bacillus subtilis [4]) [mm] |
| --- | --- | --- | --- | --- |
| CC[C@H]1O[C@@H]2[C@@H](/C=C\C/C=C\CCCCC(=O)O)[C@H]1C[C@H]2Cl | 0.4 | 0.43 |  |  |
| CC[C@@H]1OC(=O)CCCC/C=C\C/C=C\[C@H]2[C@H]1C[C@@H]1O[C@H]21 [ECKLONIALACTONE A] | 0.41 | 0.3 |  |  |
| CC[C@H](Cl)[C@@H]1C[C@@H]2O[C@@H]2[C@H]1/C=C\C/C=C\CCCCC(=O)O [EGREGIACHLORIDE A] | 0.47 | 0.35 |  |  |
| CC[C@@H]1OC(=O)CCCC/C=C\C/C=C\[C@@H]2[C@@H](O)[C@H](Cl)C[C@H]21 [EISENIACHLORIDE A] | 0.38 | 0.36 |  |  |
| CC[C@@H]1OC(=O)CCCCCCC/C=C\[C@@H]2[C@@H](O)[C@H](Cl)C[C@H]21 [EISENIACHLORIDE B] | 0.53 | 0.31 |  |  |
| CC[C@@H]1OC(=O)CCC/C=C\C/C=C\C/C=C\[C@@H]2[C@@H](O)[C@H](Cl)C[C@H]21 [EISENIACHLORIDE C] | 0.34 | 0.29 |  |  |
| CC[C@@H]1OC(=O)CCCCCCC/C=C\[C@@H]2[C@@H](O)[C@H](I)C[C@H]21 [EISENIAIODIDE B] | 0.47 | 0.28 |  |  |
| CN[C@H](CC(C)C)C(=O)N[C@H]1C(=O)N[C@@H](CC(N)=O)C(=O)N[C@H]2C(=O)N[C@H]3C(=O)N[C@H](C(=O)N[C@H](C(=O)O)c4cc(O)cc(O)c4-c4cc3ccc4O)[C@H](O)c3ccc(c(Cl)c3)Oc3cc2cc(c3O[C@@H]2O[C@H](CO)[C@@H](O)[C@H](O)[C@H]2O[C@H]2C[C@](C)(N)[C@H](O)[C@H](C)O2)Oc2ccc(cc2Cl)[C@H]1O [VANCOMYCIN] | 1 | 1 | 34.6 | 26.8 |

— ChEMBL document CHEMBL1147230, “Novel oxylipin metabolites from the brown alga Eisenia bicyclis” (2003)
